# Assay outcomes (PubChem BioAssay)
# MT stabilizer = microtubule stabilizers in HeLa cells. HeLa tubulin immunostaining HCS, 24 h; share of cells brighter than vehicle mean+2SD. % tubulin-high responders, % at 10 µM. hit rate 0.83% among 200,000. AID 2205;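 active means plate Z-score above 3 for both tubulin-high and condensed-nucleus cell shares, with cell loss under 80%, at 10 µM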;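 further: anti alpha tubulin signal scored within the nucleus-defined area of each cell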
# Dynein cargo inh = dynein cargo transport inhibition. AID 1381. 3617.4 mouse cells, GR-EGFP nuclear translocation imaging; test concentration mostly 20 µM; stimulated with dexamethasone, 1 µM; stronger effect = lower value. hit rate 0.47% among 220,000. z-score, hits read low;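 active means plate z-score of nuclear minus cytoplasmic receptor signal below a set negative limit, without overly bright fluorescence or cell loss, cut at about -3.5 in these data, passing the limit was not always enough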;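 further: z-score of nuclear minus cytoplasmic ring GR-EGFP intensity difference per well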
#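 medium = tetracycline-free induction medium containing charcoal-stripped FBS | probe or stimulus = dexamethasone, 1.0 µM final | timing = 48 h induction, then 1 h compound, then 30 min agonist, 37 °C | detection = automated 10x imaging of fixed Hoechst-stained cells | read-out basis = nuclear versus cytoplasmic GR-EGFP signal, averaged per well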
# Autophagy HCS = modulators of autophagy; MEF GFP-LC3 puncta imaging; test concentration mostly 10 µM; calls only at 10 µM (by protocol); AID 463193; hit rate 0.98% among 190,000;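 active means percentage of spot-positive cells more than 3 SD above its plate mean, without a fluorescence outlier flag or 80% toxicity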;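 further: spot-positive cell cutoff set from DMSO-treated cells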
# L major viab = Leishmania major promastigote growth inhibition. Leishmania major promastigotes, resazurin fluorescence viability. hit rate 9% among 200,000. AID 1063. inhibition, % at 10 µM; in the data active means inhibition above about 50%;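 further: promastigotes grown with compound for 44 hours at 28 °C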
# b-catenin transl = alters nuclear translocation of beta-catenin in HeLa cells | immunofluorescence imaging | nuclear translocation activity, % at 5 µM | hit rate 0.3% among 190,000 | AID 1665;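 active means nuclear translocation activity above 50% at 5 µM, with a well cell count of 50 or more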;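 further: per-cell ratio of nuclear to cytoplasmic median beta-catenin stain intensity; plate controls were DMSO negative control for no effect and GSK-3 inhibitor IX positive control for full effect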
#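 Signal – beta-catenin immunofluorescence imaging with DAPI · Test system – human HeLa cell line · Dosing – 5 µM primary single dose, 0.1% DMSO, 0.02–20 µM confirmation series · Measure – % activation, nuclear-to-cytoplasmic median beta-catenin signal ratio per cell · Incubation – 24 h compound exposure at 37°C, 5% CO2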
# CHOP inhibitor = inhibitors of CHOP induction in ER stress response; CHO-K1 CHOP-promoter luciferase, tunicamycin-induced, 15-18 h; inhibition, % at 10 µM; hit rate 3.8% among 220,000; AID 2732;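 active means compounds that reduced the stress-induced luciferase reporter signal by more than about 70% of percent inhibition, limit read from the data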;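 further: 0% = tunicamycin plus vehicle and 100% = wells without tunicamycin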
# * hit, by the source's call; i = inactive; . = not tested or not shown; + = active, no number. Sampled rows, rich in hits. Any-hit rate of the full collection: about 12%.
SMILES,MT stabilizer,Dynein cargo inh,Autophagy HCS,L major viab,b-catenin transl,CHOP inhibitor
O=[N+]([O-])c1ccc(NNC(=S)Nc2ccccc2)cc1,3,-0.24,i,53*,-1,6
C=CCn1c(SCc2nc3sc(C(=O)O)c(C)c3c(=O)[nH]2)nnc1-c1ccc(C(C)(C)C)cc1,.,1.3,.,.,-2,-1
N.N.N.N.N.N.N.N.N.N.N.N.N.N.O.O.[Cl-].[Cl-].[Cl-].[Cl-].[Cl-].[Cl-].[Ru+4].[Ru+5].[Ru+5],.,.,.,.,.,-15
CCN(CC)c1ccc(/C=C(/C#N)C(=O)NCc2ccccc2)o1,2,-0.2,+,0,1,31
C=CCc1cc(OC)ccc1OCCOCCC(C(=O)OCC)C(=O)OCC,3,0.33,i,54*,0,41
C=CCNC(=O)/C(C#N)=C/c1c(N(Cc2ccccc2)Cc2ccccc2)nc2ccccn2c1=O,4,1.4,i,76*,2,54
CC(C)Oc1cccc(C(=O)Nc2ccccc2N2CCOCC2)c1,8,0.56,i,5,-2,74*
Cc1oc2c(CN3CCCC3)c(O)ccc2c(=O)c1Oc1ccccc1Br,5,-0.33,i,49,1,-8
COc1ccc(-c2csc(NNC3=NCCCCC3)n2)cc1,2,-0.16,i,2,1,46
CC(C)C(=O)Nc1nnc(SCC(=O)NCc2cccs2)s1,2,-0.77,i,-7,-4,1
O=S1(=O)CCN(Cc2cccc(C(F)(F)F)c2)CC1,4,-0.63,i,-4,-2,3
COC(=O)c1sccc1NC(=S)N1CCN(c2cccc(C)c2C)CC1,15*,-1.2,i,0,-1,34
C=CCNC(=S)N1CCN(c2cccc(C(F)(F)F)c2)CC1,1,0.28,i,6,2,48
COc1cccc(N=Nc2c(N)[nH]n3c(=O)c4c(nc23)CCCC4)c1,3,-0.034,+,74*,1,-62
O=C(c1cnccn1)N1CCc2ccccc2C1,1,1.5,i,-7,0,-13
C=CCNc1ncnc2c1[nH]c1ccccc12,5,-0.57,i,67*,0,-5
COc1ccc(CCNC(=O)CC(NC(=O)c2ccccc2Cl)c2ccccc2)cc1 (stereo unspecified),3,0.035,i,75*,.,0
O=C(NCCc1ccccc1)C1CCN(C(=O)c2ccc([N+](=O)[O-])cc2)CC1,3,-0.16,i,-3,2,-5
CCOc1cccc(OCCCCn2ccnc2)c1,2,-0.66,i,87*,2,42
CC(=O)c1ccc(NC(=O)CCCN2C(=O)/C(=C/C(C)=C/c3ccccc3)SC2=S)cc1,2,-0.43,i,15,4,26
CCCCNC(=O)c1ccc(N2CCC3(CC2)OCCO3)c([N+](=O)[O-])c1,1,0.13,i,59*,-1,4
CCCCOc1ccc(C(=O)Nc2ccc(N3CCN(C(C)=O)CC3)cc2)cc1,1,0.42,i,-4,.,-11
COc1ccc(CN2CCCC(CNC(=O)c3ccc(F)cc3)C2)c(F)c1 (stereo unspecified),1,0.65,i,89*,1,-2
Cc1occc1-c1nnc(SCC(=O)Nc2ccccc2)n1C(C)c1ccccc1 (stereo unspecified),4,0.16,i,36,-4,42
COc1ccc(/C=N/OCC(=O)NC(c2ccccc2)c2ccccc2)c(OC)c1,4,2.6,i,100*,-3,22
SMILES,MT stabilizer,Dynein cargo inh,Autophagy HCS,L major viab,b-catenin transl,CHOP inhibitor
CCC(NC(=O)N(Cc1ccccc1)Cc1ccc2c(c1)OCO2)(C(F)(F)F)C(F)(F)F,3,0.082,i,67*,-4,43
O=C(CCN1C(=O)C2C3CCC(C3)C2C1=O)Nc1ccc(Br)cc1 (stereo unspecified),2,-0.34,i,60*,.,2
COc1ccc(C(=O)NCC(=O)OCC(=O)Nc2ccc(C)c(S(=O)(=O)N(C)C)c2)cc1OC,.,-0.57,.,.,0,6
CC1(C)CC2CC(C)(CN2C(=O)c2cc(-c3ccccc3O)on2)C1 (stereo unspecified),5,0.57,.,18,-5,76*
Cc1ccc(C(C)C)c(OCCCN(C)Cc2ccccc2)c1,7,0.73,i,96*,.,75*
COc1cc(C=C(C(C)=O)C(C)=O)ccc1O,3,0.76,i,63*,-3,19
COc1cc(/C=N/NC(=O)c2cccnc2)ccc1OS(=O)(=O)c1cc(C)ccc1C,4,-0.19,i,97*,3,-1
O=C(O)Cc1sc(Nc2ccc(F)cc2)nc1-c1cccs1,2,-0.65,i,-8,0,-20
CCc1ccc(OCC(=O)N/N=C(\C)c2ccccc2OC(F)F)cc1,4,-0.33,i,-4,-2,54
O=C(CSc1ccc(-c2ccccn2)nn1)N1CCCc2ccccc21,3,-0.4,i,-2,0,17
CCOC(=O)C(C(=O)Nc1cccc(C)c1)C1CCCCC1 (stereo unspecified),3,-0.0096,i,8,.,34
CC(C)(C)NC(=O)CN(c1cccc([N+](=O)[O-])c1)S(=O)(=O)c1ccccc1,3,-0.0083,i,0,0,14
CS(=O)(=O)c1ccc(C(=O)Nc2ccc(N3CCCCC3)cc2)c(Cl)c1,1,0.79,i,5,-1,6
CCOC(=O)C1CCN(c2c(NC3CCCc4ccccc43)c(=O)c2=O)CC1 (stereo unspecified),2,-0.29,.,-2,0,-8
O=C(Nc1cnn(Cc2ccc(Cl)cc2)c1)c1ccc([N+](=O)[O-])cc1,2,0.62,i,-6,-1,55
O=C(NC(NC(=S)Nc1c(Cl)cc(Cl)cc1Cl)C(Cl)(Cl)Cl)OCc1ccccc1 (stereo unspecified),7,0.35,i,33,1,88*
COc1ccc(/C=C2/SC(=O)N(CCNC(=O)C3COc4ccccc4O3)C2=O)cc1 (stereo unspecified),5,1.6,i,-2,1,11
COc1ccc(N2CCN(C(=O)COc3ccccc3)CC2)cc1,3,-0.88,i,-2,-3,43
